MDM2 E3 inh – MDM2-luciferase reporter signal enhancers, primary screen, MDM2 E3 ligase inhibitor project, cell-based, luminescence, 1536-well; signal enhancement, % at 5 µM; cell-based MDM2 ubiquitination luciferase reporter, 2 h; 0 = plate control, 100 = twice control, blank-subtracted; E3 ubiquitin-protein ligase Mdm2 (Homo sapiens), Q00987; hit rate 0.11% among 210,000;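 active means signal enhancement of 30% or more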;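 further: luminescence tracks abundance of the self-degrading MDM2-luciferase fusion protein; higher signal means inhibition of MDM2 E3 ligase activity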
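Test system: stable mammalian line carrying autodegrading MDM2–luciferase fusion reporter; quantity: 2000 cells in each well; times: 4 h cell settling then 2 h compound exposure, 37 °C; detection: luminescence with SteadyLite reagent, 15 min at room temperature; evaluation: percent signal gain over controls, blank-subtracted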
p97 ATPase inh – inhibitors of human p97 ATPase, primary screen, biochemical; recombinant p97 ATPase, Kinase-Glo ATP luminescence, 3 h; hit rate 0.42% among 220,000; inhibition, % at 8 µM; in the data active means inhibition above about 15%;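 further: 0% = DMSO vehicle and 100% = wells lacking enzyme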
Target sequence (P55072 whole entry, looked up): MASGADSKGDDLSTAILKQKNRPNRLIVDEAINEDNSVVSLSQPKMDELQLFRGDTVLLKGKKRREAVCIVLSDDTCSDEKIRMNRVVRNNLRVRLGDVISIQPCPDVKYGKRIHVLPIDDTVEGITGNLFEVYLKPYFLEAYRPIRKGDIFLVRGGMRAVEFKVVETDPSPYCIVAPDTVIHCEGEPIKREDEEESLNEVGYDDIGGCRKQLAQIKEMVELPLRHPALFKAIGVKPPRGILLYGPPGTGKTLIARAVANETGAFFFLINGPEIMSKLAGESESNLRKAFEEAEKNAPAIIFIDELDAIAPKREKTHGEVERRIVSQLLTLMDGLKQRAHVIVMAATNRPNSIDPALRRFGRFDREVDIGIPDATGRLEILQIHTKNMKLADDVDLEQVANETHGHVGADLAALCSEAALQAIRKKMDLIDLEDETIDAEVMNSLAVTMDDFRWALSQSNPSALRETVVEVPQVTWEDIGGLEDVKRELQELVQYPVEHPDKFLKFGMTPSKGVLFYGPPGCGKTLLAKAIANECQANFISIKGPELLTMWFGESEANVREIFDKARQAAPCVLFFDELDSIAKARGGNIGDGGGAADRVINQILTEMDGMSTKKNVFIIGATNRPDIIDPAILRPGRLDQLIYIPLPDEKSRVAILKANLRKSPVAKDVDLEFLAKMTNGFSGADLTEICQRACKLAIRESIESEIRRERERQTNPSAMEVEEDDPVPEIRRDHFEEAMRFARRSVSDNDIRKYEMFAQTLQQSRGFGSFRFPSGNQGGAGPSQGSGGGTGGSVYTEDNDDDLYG
ROMK primary – ROMK potassium channel modulators, primary screen, cell-based, thallium flux, MLSMR library. hit rate 2% among 130,000. Tet-inducible ROMK, thallium flux fluorescence; actives lie on both sides. B-score at 10 µM. ATP-sensitive inward rectifier potassium channel 1 (Homo sapiens), P48048;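 active means signal ratio slope over the read window, or its plate-corrected B-score, at least 3 SD from the plate mean, either direction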;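 further: B-score of the F/F0 ratio slope over 7 to 12 s after thallium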
PKD1 kinase inh – inhibitors of human PKD1 kinase, biochemical, fluorescence polarization; inhibition, % (test concentration not listed); Serine/threonine-protein kinase D1 (Homo sapiens), Q15139; AID 797, 2007; PKD1 kinase fluorescence polarization assay; hit rate 0.056% among 200,000; in the data active means inhibition above about 50%
KCC2 mod – KCC2 cotransporter modulators, thallium flux, primary screen, cell-based, HEK293 KCC2, FluoZin-2 fluorescence, MLSMR. B-score of Tl+ flux slope (higher = more flux/activation; lower = inhibition) at 10 µM. KCC2 cells, thallium flux FluoZin-2 fluorescence. hit rate 2.2% among 190,000;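 active means thallium flux slope and its plate-corrected score both differing from the plate sample mean at a set confidence after two filtering rounds, in either direction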;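 further: slope of fluorescence scaled to starting intensity during 10 to 20 s after thallium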
Redox H2O2 prof – compounds producing H2O2 with reducing agent – biochemical, NIH compound library profiling, artefact control for MLSCN library redox annotation, primary screen | DTT-dependent redox cycling H2O2, phenol red/HRP absorbance; 100% = 100 µM peroxide control, 0% = buffer | hit rate 0.03% among 200,000 | activation, % at 10 µM;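 active means activation of at least 50% relative to the plate's high and low controls in the primary single-dose screen; inactive means activation below 50%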;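 further: compound incubated with DTT at 0.8 mM final as the reducing agent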
KCC2 sec1 – KCC2 modulators in sodium-free buffer, confirmation, cell-based, HEK293 KCC2, thallium flux, secondary assay | shares compounds with KCC2 mod | FluoZin2 fluorescence; stronger effect = higher value | normalised thallium flux (F/F0 slope) at 10 µM | hit rate 15% among 3,700;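 active means thallium flux slope above the same plate's solvent-only control mean plus 3 SD; inconclusive means the two replicate wells disagree; inactive means no significant difference from solvent-only control wells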
KCC2 bumet counter – thallium flux persisting under bumetanide in KCC2 cells, confirmation, counter-screen for KCC2 modulator project, cell-based, HEK293 KCC2, FluoZin2, secondary assay 3; hit rate 49% among 3,700; shares compounds with KCC2 mod; HEK293-KCC2 + bumetanide/ouabain; stronger effect = higher value; normalized thallium flux at 10 µM;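 active means thallium entry rate above the same plate's blocked-transporter control wells by more than 3 SD; inconclusive means the two repeat wells disagree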;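 further: raw slope of fluorescence over initial fluorescence between 10 and 20 s after thallium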
KCC2 secondary2 – KCC2 modulators without ouabain present, confirmation, cell-based, HEK293 KCC2, thallium flux, FluoZin2, secondary assay 2; shares compounds with KCC2 mod; normalized thallium flux at 10 µM; thallium flux FluoZin2 fluorescence; actives lie on both sides; F/F0 rise rate, 10–20 s post-thallium; AID 1715, 2009; hit rate 23% among 3,700;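 active means thallium flux slope more than 3 SD above or below the plate's solvent-only control mean, mostly below; inconclusive means the two repeat wells disagreed; inactive means no significant shift from solvent-only controls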;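 further: raw slope with 0.1% DMSO as baseline and bumetanide as block control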
HEK293 Tl flux – thallium flux modulation in parental HEK cells, confirmation, counter-screen for KCC2 modulator project, cell-based, counterscreen 1. shares compounds with KCC2 mod. HEK293 parental cells, thallium flux FluoZin2, ouabain; baseline-ratio fluorescence slope, 10–20 s after thallium. thallium flux rate (normalised fluorescence) at 10 µM. hit rate 46% among 3,700. AID 1716, 2009;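 active means thallium flux rate significantly above the same plate's solvent-only control wells, beyond their mean plus 3 SD; inconclusive means the two replicate wells gave conflicting results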
KCC2 ouabain – KCC2 inhibitors and activators, ouabain retest, confirmation, HEK-KCC2 cells; shares compounds with KCC2 mod; HEK293-KCC2, thallium flux FluoZin2 fluorescence; bidirectional: low = inhibitor, high = activator; raw Tl+ flux slope (below DMSO = inhibition, above = activation) at 10 µM; hit rate 48% among 3,700;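 active means thallium flux slope beyond 3 SD from same-plate DMSO control mean in most replicates, usually higher, sometimes lower; inconclusive means repeat tests gave conflicting results; inactive means no significant difference from controls in most replicates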;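 further: slope of initial-normalized fluorescence between seconds 10 and 20 after thallium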
HEK293 Tl flux2 – native HEK Tl+ uptake effects, second counter-screen – HEK cells, counterscreen 2, counter-screen for KCC2 modulator project, confirmation. shares compounds with KCC2 mod. HEK293 parental, thallium flux FluoZin-2 fluorescence slope. thallium flux slope at 10 µM. hit rate 33% among 3,700. AID 1718, 2009;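 active means thallium flux slope above the same plate's solvent-control mean plus 3 SD in both duplicate wells; inconclusive means duplicate wells that disagreed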;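 further: run without ouabain in cells lacking the KCC2 cotransporter; slope of fluorescence scaled to its starting value between 10 and 20 s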
Numbers without * were called inactive; u = inconclusive; x = no result shown. An excerpt weighted towards active compounds, which were near 3.4% of everything screened.

SMILES | MDM2 E3 inh | p97 ATPase inh | ROMK primary | PKD1 kinase inh | KCC2 mod | Redox H2O2 prof | KCC2 sec1 | KCC2 bumet counter | KCC2 secondary2 | HEK293 Tl flux | KCC2 ouabain | HEK293 Tl flux2
COc1cc2c3c(c1)C(C)=CC(C)(C)N3C(=O)C2=O | -0.2 | 3.8 | 2.22 | -0.8 | -0.0312 | -0.6 | x | x | x | x | x | x
O=C(c1cccc(S(=O)(=O)NCc2ccccc2)c1)N1CCN(Cc2ccccc2)CC1 | -20.2 | -1.4 | -0.647 | -8.2 | -2.72* | 0.1 | 0.00732 | 0.00613* | 0.03 | 0.00719 | 0.0181 | 0.011
O=C(c1ccccc1)C1CCN(CC(=O)N2CCN(c3ccccc3)CC2)CC1 | -1.0 | -0.3 | -0.904 | -3.8 | -0.89 | -0.5 | x | x | x | x | x | x
CCOC(=O)NNc1ccc2nonc2c1[N+](=O)[O-] | -7.6 | 20.9* | x | x | 12.7* | x | 0.00705 | 0.0133* | 0.0334 | 0.013* | 0.0244* | 0.0133*
Cc1cccc(C(=O)Nc2sc3c(c2C(=O)O)CCC3)c1 | -9.1 | 4.1 | x | x | -1.39 | x | x | x | x | x | x | x
CC1OC(OC2C(OC3C(O[C@H]4CC[C@]5(C)C6C=C[C@]78OC[C@@]9(CC[C@@H](C)[C@H](C)C97)[C@H](O)C[C@@]8(C)[C@]6(C)CC[C@H]5C4(C)C)OC(C)C(O)C3O)OC(CO)C(O)C2O)C(O)C(O)C1O (stereo not given in full) | -7.7 | x | x | x | 27.5* | x | u | 0.0251* | 0.0323 | 0.0426* | u | 0.0107
CC(/C=N/NC(=O)C(O)c1ccccc1)=C\c1ccccc1 (stereo not given) | -5.6 | 0.8 | x | -4.5 | -0.00414 | 1.5 | x | x | x | x | x | x
Cc1onc(-c2ccccc2Cl)c1C(=O)NC(=S)Nc1ccc(C(C)(C)C)cc1 | -11.6 | 2.4 | -0.369 | x | 6.89* | x | 0.00732 | 0.0118* | 0.0312 | 0.0131* | 0.0221 | 0.013*
Cc1ccc(CN2CCNC(=O)C2CC(=O)NCCCn2cccn2)o1 (stereo not given) | -6.2 | 6.3 | 0.798 | 0.6 | 0.333 | -0.2 | x | x | x | x | x | x
CCc1c(C)c(C#N)c2nc3ccccc3n2c1-n1nc(C)cc1C | -5.2 | -2.7 | -0.256 | -8.4 | -0.695 | 0.3 | x | x | x | x | x | x
Cc1nc2scc(-c3ccc(Cl)cc3)c2c(=O)o1 | 15.4 | -8.5 | -1.17 | 0.5 | x | 0.0 | 0.0094 | 0.00672 | 0.0326 | 0.004 | 0.0194 | 0.0111
CC(C)(C)NC(=O)C(=O)NNC(=O)c1cccc(F)c1 | x | -0.9 | 0.154 | 1.4 | 20.8* | -1.6 | 0.006 | 0.0254* | 0.0385* | 0.0238* | 0.0319* | 0.0255*
O=C(Oc1cccc(-n2cnnn2)c1)c1sc2ccccc2c1Cl | -15.0 | 1.0 | x | -5.4 | -0.00782 | 2.9 | x | x | x | x | x | x
CCc1cc2c(=O)c(-c3cnn(-c4ccccc4)c3)c(C(F)(F)F)oc2c(CN(C)C)c1O | x | 3.3 | 0.0382 | -3.4 | -0.33 | -0.3 | x | x | x | x | x | x
Fc1ccc(NC(=S)Nc2cc(Cl)ccc2Cl)cc1 | -1.8 | -1.3 | -1.48 | -2.2 | 3.53* | -0.3 | 0.00799 | 0.0155* | u | 0.0183* | 0.0263* | 0.0146*
CCC1=NN2C(=N)/C(=C\c3cccn3-c3ccc(Br)cc3)C(=O)N=C2S1 | 2.6 | -2.6 | 1.11 | 5.0 | 11.3* | -0.9 | 0.00748 | 0.0224* | 0.0325 | 0.019* | 0.0253* | 0.0141*
Cc1ccc(Cn2nnc3c(=O)n(CC(=O)N4CCN(c5ccccc5)CC4)cnc32)cc1 | -11.5 | 1.4 | -2.04 | 4.0 | -3.23* | 1.4 | 0.00753 | 0.00592 | 0.0309 | 0.00638 | u | 0.00954
CCOC(=O)Cc1nnc(NC(=O)CSc2nnc3c(n2)[nH]c2ccccc23)s1 | -8.2 | 6.2 | x | -8.9 | -0.241 | -0.1 | x | x | x | x | x | x
CCN(C(=S)NC(=O)C1CCCC1)C1CCCCC1 | -22.3 | -6.5 | -0.63 | 2.8 | 7.31* | -2.5 | 0.0118 | 0.0296* | 0.038 | u | 0.0333* | u
Cn1c(O)c(C2=c3ccccc3=NC2=O)[nH]c1=S | 7.1 | 6.2 | x | 0.4 | 27.4* | 0.1 | 0.0154* | 0.0614* | 0.032 | 0.0306* | 0.0427* | 0.0139*
Cc1cccc(-c2nc(=S)c3c(o2)CCCC3)c1 | -33.4 | 2.3 | x | -8.3 | 52.5* | -2.2 | 0.0151* | 0.0302* | 0.0282 | 0.0146* | u | u
O=C(C1=C[C@H](C2CCCCC2)C[C@H](OCc2ccc(CO)cc2)O1)N1CCN(Cc2ccccc2)CC1 | x | -9.0 | x | -3.7 | 0.0686 | 1.6 | x | x | x | x | x | x
Cc1ccc(C2(C)NC(=O)N(Cc3c(C)noc3C)C2=O)cc1 (stereo not given) | -0.2 | -5.0 | -0.141 | -2.6 | 0.0238 | -0.4 | x | x | x | x | x | x
CCC(C)[C@H](NC(=O)OC(C)(C)C)c1nnc(SCc2c(C)[nH]c(=O)[nH]c2=O)o1 (stereo not given in full) | 1.1 | -4.1 | x | -6.6 | 1.6 | 1.4 | x | x | x | x | x | x
COc1ccc(N=Nc2nc3cc(Br)c(Br)cc3n2C)c(OC)c1 | -1.6 | 1.7 | x | 28.3 | -1.22 | 0.3 | x | x | x | x | x | x
COC(=O)c1ccccc1NC(=O)c1cc2sccc2n1C | -6.3 | 3.3 | -0.662 | -14.2 | 8.3* | 2.5 | 0.0161 | 0.00477 | 0.0294 | 0.00788 | 0.0169 | 0.0107

Screening data deposited in PubChem BioAssay by several laboratories.
